STAT3 activator – activators of IL-6 induced STAT3 signaling. U3A cells, IL-6 STAT3-luciferase reporter, luminescence; 100% = signal with IL-6 EC80 alone. activation (% of control), % at 5.6 µM. hit rate 0.91% among 190,000. AID 871;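 active means activation above the screen-wide mean of compound activation plus 3 SD, cut at about 130% in these data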;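 further: 0% = background luminescence of wells with medium and substrate only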
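Material: human U3A cells carrying STAT3-luciferase construct. Measured by: reporter luminescence signal. Timing: compound 1 h, then IL-6 6 h at 37 °C.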
STAT3 inh – STAT3 signaling inhibition; hit rate 0.89% among 190,000; U3A cells, IL-6 STAT3-luciferase reporter, luminescence; host cell line lacks STAT1; inhibition, % at 5.5 µM;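 active means inhibition above the mean inhibition across all screened compounds plus 3 SD, cut at about 44% in these data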;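 further: 0% = DMSO only wells and 100% = 100 µM nifuroxazide control wells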
NF-kB neuron act – NF-kB expression increase, human neuronal cells; NF-kB reporter expression; active compounds read high; fold change at 12.5 µM; hit rate 1.6% among 190,000; in the data active means fold change above about 3.3
STAT1 activator – activators of IFN-gamma induced STAT1 signaling; AID 932; activation (% of control), % at 5.5 µM; NIH 3T3 STAT1-luciferase reporter, luminescence; 100% = IFN-gamma alone, no compound; hit rate 2.6% among 200,000;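 active means activation above the screen-wide mean activation plus 3 SD, cut at about 130% in these data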;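 further: raw ratio to IFN-gamma control signal so 100% means no change and 0% no light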
APP 5'UTR act – activates APP 5'UTR luciferase reporter. SH-SY5Y APP 5'UTR luciferase reporter, luminescence; zero percent = DMSO vehicle wells. activation, % at 2 µM. hit rate 1% among 190,000. AID 1276;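 active means activation above a set limit, based on mean plus 3 SD of controls, cut at about 140% in these data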
STAT1 blocker – STAT1 signaling inhibition; hit rate 0.35% among 200,000; NIH 3T3 STAT1-luciferase reporter, IFN-gamma, luminescence; inhibition, % at 5.5 µM;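 active means inhibition above a set limit, the mean inhibition across all tested compounds plus 3 SD, cut at about 34% in these data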;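 further: 0% = IFN-gamma with DMSO and 100% = IFN-gamma with 300 µM nifuroxazide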
Starred values were filed as active, the others as inactive; · = not tested or not shown. Sampled rows, rich in hits. Any-hit rate of the full collection: about 4.9%.

SMILES	STAT3 activator	STAT3 inh	NF-kB neuron act	STAT1 activator	APP 5'UTR act	STAT1 blocker
S=C(Nc1ccccc1Cl)N1CCC(c2ccccc2)C1 (configuration not stated)	100	6	3.4*	148*	130	-52
Oc1[nH]c2ccccc2c1N=Nc1ccccc1F	154*	-69	4.1*	151*	66	-58
C=CCNC(=O)c1c(Br)cnn1-c1ccc(C)cc1	108	-4	3	147*	76	-55
c1ccc2c(c1)CC/C2=N/Nc1nc2ccccc2[nH]1	87	18	3.4*	137*	180*	-40
CCOCCCNC(=O)C(NC(=O)c1cnccn1)c1ccc(C)cc1 (configuration not stated)	97	9	1.3	98	18	2
CC(C)CNC(=O)NC1(C(F)(F)F)Oc2ccccc2O1	106	-4	3.2	116	3	-19
O=C(NC1CCCC1)C1CCCN1C(=O)Oc1ccccc1 (configuration not stated)	98	9	1.2	99	1	-1
O=C(N/N=C/c1cccc(F)c1)c1csc2c1CCCC2	102	-2	5.5*	142*	123	-48
CCn1c(O)c(C=Nc2ccccc2)sc1=O	100	6	1.6	130*	20	-34
Oc1ccc(Br)cc1-c1cc(-c2ccccc2F)[nH]n1	134*	-34	1.4	99	17	1
Cc1ccccc1CN(c1ccc(C(=O)NCc2ccccn2)cc1)S(C)(=O)=O	105	4	1	104	15	-5
COc1ccc(OCCC(=O)Nc2nccs2)cc1	101	-1	1.5	106	-3	-7
O=C(CN(Cc1ccccc1)C(=O)c1csnn1)NCc1ccccc1	97	8	1.1	105	-4	-6
Cc1cc(C(=O)c2ccc(C(C)(C)C)cc2)c(NC(=O)CCl)s1	104	-1	0.81	99	2	1
O=C(Nc1ccccc1)C1=C(O)CC(c2ccc(Cl)cc2)N2CCN=C12 (configuration not stated)	93	8	1	103	7	-3
O=C(O)CCCN=Cc1c(O)c2ccccc2oc1=O	95	10	1	106	5	-5
O=C(CCc1ccccc1)Nc1ccc(Cl)cn1	101	4	1.9	130*	-75	-33
CCNc1nc(-c2ccc(Cl)cc2)cs1	90	17	3.8*	149*	148*	-51
O=C(O)c1cccc(NC(=O)c2ccc3c(c2)C(=O)N(CC2CCCO2)C3=O)c1 (configuration not stated)	75	30	1	66	16	37*
COc1ccc(C2(O)CC3CCC(C2)N3c2nc(C)cc(C)c2C#N)cc1 (configuration not stated)	105	-2	1	98	0	2
O=c1[nH]nc(SCc2nc3ccccc3s2)n1C1CC1	127	-30	1.2	120	37	-23
O=C1C(c2ccncc2)=C(O)c2ccccc21	81	27	3.5*	101	160*	-1
CC(C)(C=O)C1=CC(=O)c2ccccc2C1=O	139*	-43	0.97	88	-81	14
Cn1cc(S(=O)(=O)Oc2ccccc2)c(=O)n(C)c1=O	97	8	·	91	2	8
Cc1ccc(N2C(=O)C3N=NN(CC(=O)N4N=C(c5ccccc5)CC4c4ccccc4)C3C2=O)cc1 (configuration not stated)	103	-4	1.1	98	-2	3
SMILES	STAT3 activator	STAT3 inh	NF-kB neuron act	STAT1 activator	APP 5'UTR act	STAT1 blocker
CC(=O)Oc1ccc(Oc2ccc(-c3noc(C)n3)cc2)cc1	92	13	5.7*	112	25	-13
COc1ccc(N/C=C/C(=C(C#N)C#N)N(C)C)cc1	102	3	1.2	93	15	6
O=C(NCCc1ccccc1)c1ccccc1NC(=O)C1CCCO1 (configuration not stated)	101	-1	3.4*	134*	158*	-36
COc1ccc(C)cc1NC(=O)C(NC(=O)c1cc(OC)c(OC)c(OC)c1)C(C)C (configuration not stated)	108	-4	1.1	90	7	12
COc1cc(/C(C)=N/NC(=O)CSc2nncn2C)ccc1OCc1ccccc1Cl	91	11	1	129*	27	-32
O=C(c1ccc(F)cc1)n1c(NCc2ccccc2)n[nH]c1=S	88	19	1.1	112	14	-13
CCCCc1c(C)nc2ccc(C(=O)OCC)cc2c1Cl	102	-3	1.3	106	11	-6
COC(=O)Cc1ccc(NC(=O)c2ccc(Br)o2)cc1	95	9	1.8	126	51	-28
COc1ccc(-n2nc3cc(C)c(NC(C)=O)cc3n2)cc1	38	76*	2.3	63	123	39*
COc1cccc2sc(N(C)c3ccccc3)nc12	66	43	5.8*	150*	218*	-55
Cc1cccc(NC(=O)c2cnc3sccn3c2=O)n1	96	10	·	122	-15	-25
C=CCOC(=O)c1c(C)nc2cc3c(cc2c1C)OCO3	90	13	1.9	122	14	-24
COc1cccc(C2c3[nH]c4ccccc4c3CCN2C(=O)Cn2cncn2)c1OC (configuration not stated)	130	-32	1.2	97	17	4
Cc1sc(NC(=O)c2ccc(Cl)s2)c(C(N)=O)c1C	159*	-67	5.3*	167*	142*	-81
Cc1ccnc(NS(=O)(=O)c2ccc(NC(=O)c3cc(-c4ccc(Br)cc4)nc4ccccc34)cc2)n1	97	6	1	101	8	-1
CC1(C)CC(=O)C(C=NCCN2CCN(C3CC(=O)N(c4ccc(Br)cc4)C3=O)CC2)=C(O)C1 (configuration not stated)	110	-7	1	102	13	-4
CCSc1ccc(-c2cccc([N+](=O)[O-])c2)nn1	108	-5	1.1	137*	28	-45
COc1cc(C(=O)Oc2c(CN3CCOCC3)cc(Cl)c3cccnc23)cc(OC)c1OC	106	2	3.8*	105	-39	-5
CC(C)c1ccc(NC(=O)COc2ccc(F)cc2C(=O)c2cnn(-c3ccccc3)c2)cc1	147*	-60	1.4	140*	96	-42
c1ccc(Nc2nc(-c3cccnc3)cs2)nc1	88	18	5*	144*	194*	-49
OC1(c2ccc(F)cc2)CCN(Cc2nnnn2Cc2cccs2)CC1	108	-6	1.5	104	-8	-5
COc1ccc2c(Cl)c(C(=O)NN3CCN(C)CC3)sc2c1	97	8	1.3	119	12	-24
O=C(NCC1CCCO1)c1cc(-c2ccccc2)on1 (configuration not stated)	108	-6	7.8*	140*	33	-43
CCC(=O)Nc1cccc(NC(=S)NC(=O)c2ccc(C)cc2)c1	100	3	2.6	145*	107	-48

High-throughput results from PubChem BioAssay.
